Assays:
SNB-19 = assay: Cytotoxicity against human SNB19 cells by sulforhodamine B method; assay type: functional, cell-based
CAKI-1 = assay: Cytotoxicity against human Caki1 cells by sulforhodamine B method; assay type: functional, cell-based
SK-MEL-28 = assay: Cytotoxicity against human SK-MEL-28 cells by sulforhodamine B method; assay type: functional, cell-based
MDA-MB-231 = assay: Cytotoxicity against human MDA-MB-231 cells by sulforhodamine B method; assay type: functional, cell-based
PC-3 = assay: Cytotoxicity against human PC3 cells by sulforhodamine B method; assay type: functional, cell-based
HCT-116 = assay: Cytotoxicity against human HCT116 cells by sulforhodamine B method; assay type: functional, cell-based
A549 = assay: Cytotoxicity against human A549 cells by sulforhodamine B method; assay type: functional, cell-based
OVCAR-3 = assay: Cytotoxicity against human OVCAR-3 cells by sulforhodamine B method; assay type: functional, cell-based
PANC-1 = assay: Cytotoxicity against human PANC1 cells by sulforhodamine B method; assay type: functional, cell-based
HeLa [1] = assay: Induction of apoptosis in human HeLa cells at 100 nM after 24 hrs using propidium iodide/annexin V staining by flow cytometry relative to control; assay type: functional
Procedure, shortened: (§1)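 Annexin V/PI apoptosis assay: HeLa cells given compound (50–500 nM, 24 h) or no treatment, then co-stained with FITC-annexin V and propidium iodide. Phosphatidylserine externalization was scored by flow cytometry, with early apoptotic (annexin V-positive) and late apoptotic quadrants read separately.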

HeLa [2] = assay: Cell cycle arrest in human HeLa cells assessed as accumulation at G1 phase at 100 nM after 24 hrs using propidium iodide staining by flow cytometry relative to control; assay type: functional
Procedure, shortened: (§2)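 HeLa cells exposed 24 h to compound (50–500 nM range) or left untreated, then washed and harvested. DNA was stained with propidium iodide and cell-cycle phase distribution measured by flow cytometry.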

HeLa [3] = assay: Cell cycle arrest in human HeLa cells assessed as accumulation at S phase at 300 nM after 24 hrs using propidium iodide staining by flow cytometry relative to control; assay type: functional; procedure, shortened: as §2
HeLa [4] = assay: Induction of apoptosis in human HeLa cells at 300 nM after 24 hrs using propidium iodide/annexin V staining by flow cytometry relative to control; assay type: functional; procedure, shortened: as §1
HeLa [5] = assay: Induction of apoptosis in human HeLa cells at 200 nM after 24 hrs using propidium iodide/annexin V staining by flow cytometry relative to control; assay type: functional; procedure, shortened: as §1
HeLa [6] = assay: Cell cycle arrest in human HeLa cells assessed as accumulation at G2/M phase at 300 nM after 24 hrs using propidium iodide staining by flow cytometry relative to control; assay type: functional; procedure, shortened: as §2
HeLa [7] = assay: Cell cycle arrest in human HeLa cells assessed as accumulation at S phase at 50 nM after 24 hrs using propidium iodide staining by flow cytometry relative to control; assay type: functional; procedure, shortened: as §2
HeLa [8] = assay: Cell cycle arrest in human HeLa cells assessed as accumulation at G1 phase at 200 nM after 24 hrs using propidium iodide staining by flow cytometry relative to control; assay type: functional; procedure, shortened: as §2
HeLa [9] = assay: Cell cycle arrest in human HeLa cells assessed as accumulation at G1 phase at 50 nM after 24 hrs using propidium iodide staining by flow cytometry relative to control; assay type: functional; procedure, shortened: as §2
HeLa [10] = assay: Cell cycle arrest in human HeLa cells assessed as accumulation at S phase at 200 nM after 24 hrs using propidium iodide staining by flow cytometry relative to control; assay type: functional; procedure, shortened: as §2
HeLa [11] = assay: Cell cycle arrest in human HeLa cells assessed as accumulation at G2/M phase at 500 nM after 24 hrs using propidium iodide staining by flow cytometry relative to control; assay type: functional; procedure, shortened: as §2
HeLa [12] = assay: Cell cycle arrest in human HeLa cells assessed as accumulation at G1 phase at 500 nM after 24 hrs using propidium iodide staining by flow cytometry relative to control; assay type: functional; procedure, shortened: as §2
HeLa [13] = assay: Induction of apoptosis in human HeLa cells at 500 nM after 24 hrs using propidium iodide/annexin V staining by flow cytometry relative to control; assay type: functional; procedure, shortened: as §1
HeLa [14] = assay: Cell cycle arrest in human HeLa cells assessed as accumulation at G2/M phase at 100 nM after 24 hrs using propidium iodide staining by flow cytometry relative to control; assay type: functional; procedure, shortened: as §2
HeLa [15] = assay: Cell cycle arrest in human HeLa cells assessed as accumulation at G2/M phase at 200 nM after 24 hrs using propidium iodide staining by flow cytometry relative to control; assay type: functional; procedure, shortened: as §2
HeLa [16] = assay: Cell cycle arrest in human HeLa cells assessed as accumulation at S phase at 500 nM after 24 hrs using propidium iodide staining by flow cytometry relative to control; assay type: functional; procedure, shortened: as §2
HeLa [17] = assay: Cell cycle arrest in human HeLa cells assessed as accumulation at G1 phase at 300 nM after 24 hrs using propidium iodide staining by flow cytometry relative to control; assay type: functional; procedure, shortened: as §2
HeLa [18] = assay: Cell cycle arrest in human HeLa cells assessed as accumulation at S phase at 100 nM after 24 hrs using propidium iodide staining by flow cytometry relative to control; assay type: functional; procedure, shortened: as §2
HeLa [19] = assay: Cell cycle arrest in human HeLa cells assessed as accumulation at G2/M phase at 50 nM after 24 hrs using propidium iodide staining by flow cytometry relative to control; assay type: functional; procedure, shortened: as §2
HeLa [20] = assay: Induction of apoptosis in human HeLa cells at 50 nM after 24 hrs using propidium iodide/annexin V staining by flow cytometry relative to control; assay type: functional; procedure, shortened: as §1

SMILES | IC50 (SNB-19) [nM] | IC50 (CAKI-1) [nM] | IC50 (SK-MEL-28) [nM] | IC50 (MDA-MB-231) [nM] | IC50 (PC-3) [nM] | IC50 (HCT-116) [nM] | IC50 (A549) [nM] | IC50 (OVCAR-3) [nM] | IC50 (PANC-1) [nM] | other results
COc1cccc(-c2cc3cc(C)ccc3c(N)n2)c1 | 750 | 690 | 720 | 570 | 1190 | 590 | 107 | 470 | 1280 | 
Cc1ccc2c(N)nc(-c3c(C)cccc3C)cc2c1 | 240 | 120 | 230 | 140 | 240 | 170 | 380 | 160 | 210 | 
Cc1cccc(-c2cc3cc(C)ccc3c(N)n2)c1 | 210 | 160 | 250 | 150 | 220 | 180 | 182 | 150 | 200 | 
COc1cccc(-c2cc3ccc(C)cc3c(N)n2)c1 | 480 | 140 | 410 | 170 | 420 | 210 | 447 | 240 | 470 | 
Cc1ccc2cc(-c3ccccc3C)nc(N)c2c1 | 160 | 140 | 180 | 75 | 260 | 120 | 53.7 | 100 | 200 | 
CN(C)c1cccc2c(N)nc(-c3ccccc3)cc12 | > 10000 | > 10000 | > 10000 | > 10000 | > 10000 | > 10000 | > 10000 | > 10000 | > 10000 | 
COc1ccc(-c2cc3cc(C)ccc3c(N)n2)cc1OC | 2150 | 510 | 1410 | 660 | 2690 | 850 | 562 | 570 | 1750 | 
Cc1ccc2c(N)nc(-c3ccc4c(c3)OCO4)cc2c1 | 230 | 110 | 220 | 130 | 190 | 160 | 141 | 160 | 220 | 
COc1ccc(-c2cc3cc(C)ccc3c(N)n2)c(C)c1 | 280 | 120 | 290 | 150 | 250 | 170 | 170 | 170 | 240 | 
COc1cc2cc(-c3ccccc3)nc(N)c2cc1OC | 710 | 590 | 750 | 440 | 580 | 520 | 129 | 270 | 670 | 
COc1cccc(-c2cc3cc(OC)c(OC)cc3c(N)n2)c1 | 220 | 170 | 230 | 140 | 180 | 160 | 759 | 74 | 190 | Activity (HeLa [1]): 6.14%; Activity (HeLa [2]): 35.29%; Activity (HeLa [3]): 6.6%; Activity (HeLa [4]): 9.78%; Activity (HeLa [5]): 8.8%; Activity (HeLa [6]): 83.14%; Activity (HeLa [7]): 15.37%; Activity (HeLa [8]): 15.58%; Activity (HeLa [9]): 48.83%; Activity (HeLa [10]): 11.36%; Activity (HeLa [11]): 86.98%; Activity (HeLa [12]): 8.25%; Activity (HeLa [13]): 12.52%; Activity (HeLa [14]): 48.59%; Activity (HeLa [15]): 73.06%; Activity (HeLa [16]): 4.77%; Activity (HeLa [17]): 10.26%; Activity (HeLa [18]): 16.12%; Activity (HeLa [19]): 35.8%; Activity (HeLa [20]): 5.92%
COc1cc(OC)cc(-c2cc3cc(OC)c(OC)cc3c(N)n2)c1 | 400 | 540 | 690 | 400 | 720 | 770 | 282 | 190 | 700 | 
COc1cc2cc(-c3ccccc3C)nc(N)c2cc1OC | 560 | 670 | 910 | 540 | 1250 | 780 | 437 | 380 | 830 | 
Cc1ccccc1-c1cc2c(N(C)C)cccc2c(N)n1 | > 10000 | > 10000 | > 10000 | > 10000 | > 10000 | > 10000 | > 10000 | > 10000 | > 10000 | 
COc1ccc(-c2cc3c(N(C)C)cccc3c(N)n2)cc1OC | > 10000 | > 10000 | > 10000 | > 10000 | > 10000 | > 10000 | > 10000 | > 10000 | > 10000 | 
Cc1ccc2c(N)nc(-c3ccccc3C)cc2c1 |  |  |  |  |  |  | 162 |  |  | 
